Measurements published in ChEMBL document CHEMBL4325870, “Synthesis and biological evaluation of 3-aryl-quinolin derivatives as anti-breast cancer agents targeting ERα and VEGFR-2” (Eur J Med Chem, 2019).
The source made the active and inactive calls. No cut-off for these calls is given here.

Key:
MCF7 [1] = experiment: Antiproliferative activity against human MCF7 cells after 48 hrs by MTT assay; assay type: functional, cell-based; details: MCF7, 48 h
In short: (§1)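 Cells kept in RPMI1640 with 10% FBS and penicillin/streptomycin at 37 °C, 5% CO2. Seeded at 1 x 10^5/mL, grown 24 h, then exposed to compound-containing medium for 48 h; controls received 1% DMSO medium. MTT (5 mg/mL) added for 4 h in the dark, formazan dissolved in DMSO, absorbance read. Value is concentration giving 50% growth inhibition.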

MCF7 [2] = experiment: Effect on progesterone receptor mRNA expression in non-stimulated human MCF7 cells at 1 uM by SYBR green dye based RT-PCR analysis; assay type: ADME, cell-based; details: mcf7, 1 µM
In short: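 Real-time PCR on MCF-7 cells given compound at 1 μM alone, without estradiol. Amplification: 95 °C 2 min, then 40 cycles of 95 °C 10 s, 60 °C 30 s, 95 °C 10 s. PgR mRNA normalised to GAPDH by the ΔΔCT method; mean ± SD, n=3.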

Ishikawa [3] = experiment: Antiproliferative activity against human Ishikawa cells after 48 hrs by MTT assay; assay type: functional; in short: as §1
Ishikawa [4] = experiment: Stimulation of cell proliferation in human Ishikawa cells at 1 to 10 uM after 48 hrs by MTT assay; assay type: ADME, cell-based
In short: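 Ishikawa endometrial cells in RPMI1640 with 10% FBS, seeded at 1 x 10^5/mL, exposed 48 h to compound at 1 μM or 10 μM, then read by MTT assay (5 mg/mL MTT, 4 h, dark, DMSO solubilisation, absorbance).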

HUVEC = experiment: Antiproliferative activity against HUVEC after 48 hrs by MTT assay; assay type: functional, cell-based; details: Homo sapiens; in short: as §1
[5] = target: Vascular endothelial growth factor receptor 2 (Homo sapiens, UniProt P35968)
Chain of Vascular endothelial growth factor receptor 2 (P35968 whole entry): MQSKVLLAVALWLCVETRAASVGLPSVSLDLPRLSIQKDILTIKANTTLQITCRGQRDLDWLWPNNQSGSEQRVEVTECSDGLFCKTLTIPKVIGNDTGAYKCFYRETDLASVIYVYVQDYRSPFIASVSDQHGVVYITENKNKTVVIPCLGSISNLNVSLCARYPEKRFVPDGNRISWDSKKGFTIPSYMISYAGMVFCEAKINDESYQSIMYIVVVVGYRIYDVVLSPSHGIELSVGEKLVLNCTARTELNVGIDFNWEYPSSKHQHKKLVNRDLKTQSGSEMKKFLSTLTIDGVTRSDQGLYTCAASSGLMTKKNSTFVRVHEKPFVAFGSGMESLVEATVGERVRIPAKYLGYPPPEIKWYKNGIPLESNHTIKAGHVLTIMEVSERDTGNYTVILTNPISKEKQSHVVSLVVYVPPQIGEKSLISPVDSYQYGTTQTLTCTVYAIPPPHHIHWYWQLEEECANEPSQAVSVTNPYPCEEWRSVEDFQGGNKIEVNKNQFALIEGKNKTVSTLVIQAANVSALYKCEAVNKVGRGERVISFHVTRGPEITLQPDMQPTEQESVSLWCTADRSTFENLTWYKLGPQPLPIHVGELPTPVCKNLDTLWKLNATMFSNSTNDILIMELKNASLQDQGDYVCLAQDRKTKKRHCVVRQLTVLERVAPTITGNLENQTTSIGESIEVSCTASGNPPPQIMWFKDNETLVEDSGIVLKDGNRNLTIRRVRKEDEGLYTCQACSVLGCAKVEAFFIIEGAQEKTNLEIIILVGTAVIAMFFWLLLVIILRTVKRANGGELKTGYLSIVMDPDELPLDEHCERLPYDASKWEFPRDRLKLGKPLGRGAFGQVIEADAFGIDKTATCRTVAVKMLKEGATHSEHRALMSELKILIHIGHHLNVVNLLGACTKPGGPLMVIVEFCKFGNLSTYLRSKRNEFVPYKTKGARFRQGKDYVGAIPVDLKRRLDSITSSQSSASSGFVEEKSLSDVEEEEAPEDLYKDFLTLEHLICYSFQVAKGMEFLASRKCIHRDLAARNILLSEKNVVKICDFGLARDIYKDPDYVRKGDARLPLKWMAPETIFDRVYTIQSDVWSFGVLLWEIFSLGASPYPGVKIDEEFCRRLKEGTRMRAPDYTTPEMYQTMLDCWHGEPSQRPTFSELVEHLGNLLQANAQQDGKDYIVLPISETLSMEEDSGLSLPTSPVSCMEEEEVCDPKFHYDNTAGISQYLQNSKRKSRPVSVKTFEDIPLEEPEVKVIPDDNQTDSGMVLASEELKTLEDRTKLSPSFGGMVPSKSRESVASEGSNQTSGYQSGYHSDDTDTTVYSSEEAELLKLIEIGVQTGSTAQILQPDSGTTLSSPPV

Estrogen receptor = target: T1, Estrogen receptor (Homo sapiens, UniProt P03372); experiment: Displacement of fluorescent estrogen ligand from recombinant human full length untagged ERalpha expressed in Spodoptera frugiperda insect cells measured after 2 hrs by fluorescence polarization assay
T1 sequence (P03372 whole entry): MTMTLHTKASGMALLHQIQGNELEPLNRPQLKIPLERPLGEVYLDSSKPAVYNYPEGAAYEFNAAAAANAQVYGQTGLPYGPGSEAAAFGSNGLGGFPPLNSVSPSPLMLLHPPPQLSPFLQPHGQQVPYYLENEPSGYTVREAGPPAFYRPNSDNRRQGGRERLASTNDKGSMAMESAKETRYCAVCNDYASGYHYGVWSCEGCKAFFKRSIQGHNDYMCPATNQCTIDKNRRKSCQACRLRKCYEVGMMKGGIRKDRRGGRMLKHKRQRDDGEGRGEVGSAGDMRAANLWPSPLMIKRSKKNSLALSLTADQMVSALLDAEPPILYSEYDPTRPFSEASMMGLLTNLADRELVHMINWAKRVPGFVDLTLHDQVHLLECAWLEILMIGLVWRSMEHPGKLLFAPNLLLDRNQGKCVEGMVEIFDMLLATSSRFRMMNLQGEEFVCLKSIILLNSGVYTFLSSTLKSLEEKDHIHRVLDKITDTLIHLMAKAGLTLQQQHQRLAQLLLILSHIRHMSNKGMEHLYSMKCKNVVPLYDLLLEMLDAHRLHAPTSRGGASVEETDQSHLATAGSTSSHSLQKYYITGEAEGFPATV

MCF7 [6] = experiment: Cell cycle arrest in human MCF7 cells assessed as accumulation at G1 phase at 1.25 uM after 24 hrs by propidium iodide staining based flow cytometry (reference value: 46.25%); assay type: functional
In short: (§2)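 MCF-7 cells exposed to 1.25 μM compound or DMSO vehicle for 12 h and 24 h. Cells washed in ice-cold PBS, pelleted, fixed in ice-cold 70% ethanol, RNase-treated (0.1 mg/mL), stained with propidium iodide, and analysed by flow cytometry for G1, S and G2 phase distribution.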

MCF7 [7] = experiment: Cell cycle arrest in human MCF7 cells assessed as accumulation at G2 phase at 1.25 uM after 12 hrs by propidium iodide staining based flow cytometry (reference value: 31.48%); assay type: functional; in short: as §2
MCF7 [8] = experiment: Cell cycle arrest in human MCF7 cells assessed as accumulation at S phase at 1.25 uM after 24 hrs by propidium iodide staining based flow cytometry (reference value: 18.93%); assay type: functional; in short: as §2
MCF7 [9] = experiment: Cell cycle arrest in human MCF7 cells assessed as accumulation at G2 phase at 1.25 uM after 24 hrs by propidium iodide staining based flow cytometry (reference value: 31.48%); assay type: functional; in short: as §2
MCF7 [10] = experiment: Cell cycle arrest in human MCF7 cells assessed as accumulation at G1 phase at 1.25 uM after 12 hrs by propidium iodide staining based flow cytometry (reference value: 46.25%); assay type: functional; in short: as §2
MCF7 [11] = experiment: Cell cycle arrest in human MCF7 cells assessed as accumulation at S phase at 1.25 uM after 12 hrs by propidium iodide staining based flow cytometry (reference value: 18.93%); assay type: functional; in short: as §2
MCF7 [12] = experiment: Antimigratory activity in human MCF7 cells assessed as inhibition of wound healing at 1.25 uM after 8 to 48 hrs by phase contrast microscopic analysis; assay type: functional, cell-based
In short: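 Wound-healing assay: MCF-7 monolayers grown to full confluence in 24-well plates, scratched with a tip, washed twice with PBS, then given serum-free 1640 medium with or without compound at 1.25 μM. Wound closure photographed by phase-contrast microscopy (100×) at 8, 16, 24/48 h; migration rate quantified from images.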

IC50 (MCF7 [1]) [µM] | IC50 [5] [µM] | Structure (SMILES) | Activity (Ishikawa [3]) [µM] | IC50 (HUVEC) [µM] | also measured
16.7 |  | CC/C(=C(\c1ccccc1)c1ccc(OCCN(C)C)cc1)c1ccccc1 [TAMOXIFEN] | >50 |  | Activity (MCF7 [2]): Non-Toxic; Activity (Ishikawa [4]): Toxic
> 50 | 0.11 | COc1ccc(-c2cc3ccc(OC)cc3nc2Nc2ccc(NC(=O)CN3CCOCC3)cc2)cc1 | >50 | 9.1 | 
39.5 | 0.109 | COc1ccc(-c2cc3cc(OC)ccc3nc2Nc2ccc(NC(=O)CN(C)C)cc2)cc1 | >50 | 22.2 | 
> 50 | 0.08 | COc1ccc(-c2cc3cc(OC)ccc3nc2Nc2ccc(NC(=O)CN3CCCCC3)cc2)cc1 | >50 | > 50 | 
2.8 | 0.104 | COc1ccc(-c2cc3ccc(OC)cc3nc2Nc2ccc(NC(=O)CN3CCN(C)CC3)cc2)cc1 | 3.8 | 7.4 | IC50 (Estrogen receptor): 2.33 µM; Activity (Ishikawa [4]): Non-Toxic
9.6 | 0.114 | COc1ccc(-c2cc3ccc(OC)cc3nc2Nc2ccc(NC(=O)CN(C)C)cc2)cc1 | 8.4 | 9.2 | 
> 50 | 0.117 | COc1ccc(-c2cc3cc(OC)ccc3nc2Nc2ccc(NC(=O)CN3CCOCC3)cc2)cc1 | >50 | > 50 | 
17.3 | 0.101 | CCN(CC)CC(=O)Nc1ccc(Nc2nc3cc(OC)ccc3cc2-c2ccc(OC)cc2)cc1 | 21.4 | 14 | 
1.8 | 0.086 | COc1ccc(-c2cc3cc(OC)ccc3nc2Nc2ccc(NC(=O)CN3CCN(C)CC3)cc2)cc1 | 1.8 | 7.4 | IC50 (Estrogen receptor): 1.78 µM; Activity (MCF7 [6]): 54.63%; Activity (MCF7 [7]): 28.82%; Activity (MCF7 [8]): 22.39%; Activity (MCF7 [9]): 20.43%; Activity (MCF7 [2]): Non-Toxic; Activity (MCF7 [10]): 51.18%; Activity (MCF7 [11]): 18.78%; Activity (Ishikawa [4]): Non-Toxic
7.29 | 0.131 | COc1ccc(-c2cc3cc(OC)ccc3nc2Nc2ccc(NC(=O)CN3CCCC3)cc2)cc1 | 10.3 | 13.1 | 
 |  | CCN(CC)CCNC(=O)c1c(C)[nH]c(/C=C2\C(=O)Nc3ccc(F)cc32)c1C [SUNITINIB] | 14.3 | 3.2 | inhibition (MCF7 [12]): Active
6.6 | 0.125 | COc1ccc(-c2cc3ccc(OC)cc3nc2Nc2ccc(NC(=O)CN3CCCC3)cc2)cc1 | 8.2 | 8.6 | 
12.5 |  | O=C(c1ccc(OCCN2CCCCC2)cc1)c1c(-c2ccc(O)cc2)sc2cc(O)ccc12 [RALOXIFENE] | >50 |  | Activity (Ishikawa [4]): Toxic
47.9 | 0.079 | COc1ccc(-c2cc3ccc(OC)cc3nc2Nc2ccc(NC(=O)CN3CCCCC3)cc2)cc1 | >50 | 23.5 | 
> 50 | 0.081 | CCN(CC)CC(=O)Nc1ccc(Nc2nc3ccc(OC)cc3cc2-c2ccc(OC)cc2)cc1 | >50 | 45.6 | 
